Laboratory results as given in ChEMBL document CHEMBL1142977, “1,4-benzodiazepines as inhibitors of respiratory syncytial virus. The identification of a clinical candidate” (J Med Chem, 2007).
Converted amounts (≈) assume the structure as drawn.

How the values were obtained:
[1] = system: Respiratory syncytial virus; assay: Antiviral activity against RSV RSS in Hep2 cells by XTT assay; format: functional, organism-based, HEp-2; conditions: for IC50: human respiratory syncytial virus, RSS, HEp-2
Summary of the method: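 HEp-2 cells infected with RSV RSS strain in the presence of compound, incubated 6 days at 37 °C. Residual viability was read by XTT metabolism to a coloured product, and IC50 was derived.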

in vivo [2] = conditions: rat, plasma, po, 5 mg/kg
[3] = Cytotoxicity against RSV RSS infected Hep2 cells by ELISA; format: cell-based; conditions: human, hep-2
[4] = Oral bioavailability in rat at 5 mg/kg, po in lipid based formulation; format: ADME, organism-based; conditions: in vivo
Summary of the method: (§1)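 Rat, oral dose of 5 mg/kg in a lipid-based formulation, n = 3. Bioavailability was calculated relative to the 5 mg/kg intravenous dose.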

[5] = Half life in rat at 5 mg/kg, iv; conditions: in vivo
[6] = Cmax in rat at 5 mg/kg, po; format: ADME, organism-based; design: dose 5 mg/kg, route oral; conditions: in vivo; summary of the method: as §1
[7] = system: Respiratory syncytial virus; assay: Antiviral activity against RSV RSS in Hep2 cells by ELISA; format: functional, organism-based, HEp-2; conditions: for IC50: human respiratory syncytial virus, RSS, HEp-2
Summary of the method: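 HEp-2 cells infected with RSV RSS strain and exposed to compound for 3 days at 37 °C. Monoclonal antibodies to RSV F, N and P proteins were detected with an enzyme-linked secondary antibody. Substrate conversion to a coloured product was read by optical density, and IC50 was derived.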

Serum [8] = assay: Protein binding in dog serum; format: ADME, cell-free, Canis lupus familiaris
[9] = Apparent permeability coefficient assessed using MDCK cells; format: ADME, cell-based, Canis lupus familiaris; conditions: dog
[10] = Aqueous solubility at pH 7.0; format: physicochemical
in vivo [11] = conditions: rat, plasma, iv, 5 mg/kg
Serum [12] = assay: Protein binding in human serum; format: ADME, cell-free
[13] = system: Respiratory syncytial virus; assay: Antiviral activity against RSV RSS in Hep2 cells by plaque assay; format: functional, organism-based, HEp-2; conditions: for IC50: human respiratory syncytial virus, RSS, HEp-2
Summary of the method: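 HEp-2 monolayers infected with RSV RSS strain and allowed 2 h adsorption. Compound was then added in medium with 0.6% agarose and incubated 5 days at 37 °C. Monolayers were fixed, the overlay removed, and plaques stained with methylene blue.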

[14] = Half life in rat at 5 mg/kg, po; conditions: in vivo
[15] = Cytotoxicity against RSV RSS infected Hep2 cells by plaque assay; format: cell-based; conditions: human, hep-2
[16] = Fraction unbound ligand in rat serum; format: ADME, cell-free
[17] = Cmax in rat at 5 mg/kg, iv; format: ADME, organism-based; design: dose 5 mg/kg, route intravenous; conditions: in vivo
Summary of the method: (§2)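 Rat, single intravenous dose of 5 mg/kg, n = 3. Parameters were derived from plasma concentrations.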

[18] = Cytotoxicity against RSV RSS infected Hep2 cells by XTT assay; format: cell-based; conditions: human, hep-2
Summary of the method: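 Same XTT format (HEp-2 cells, 6 days at 37 °C, XTT read-out) run in parallel without virus. TD50 is the concentration giving 50% cell death in the absence of virus.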

[19] = Fraction unbound ligand in human serum; format: ADME, cell-free
[20] = Oral bioavailability in rat at 5 mg/kg, po in 1% CMC suspension; format: ADME, organism-based; conditions: in vivo
Summary of the method: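 Rat, oral dose of 5 mg/kg given as a suspension in 1% carboxymethylcellulose. Bioavailability was estimated relative to intravenous dosing.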

Cytochrome P450 2C9 = Cytochrome P450 2C9 (Homo sapiens, UniProt P11712); assay: Inhibition of CYP2C9; format: ADME
Chain of Cytochrome P450 2C9 (P11712 whole entry, canonical isoform): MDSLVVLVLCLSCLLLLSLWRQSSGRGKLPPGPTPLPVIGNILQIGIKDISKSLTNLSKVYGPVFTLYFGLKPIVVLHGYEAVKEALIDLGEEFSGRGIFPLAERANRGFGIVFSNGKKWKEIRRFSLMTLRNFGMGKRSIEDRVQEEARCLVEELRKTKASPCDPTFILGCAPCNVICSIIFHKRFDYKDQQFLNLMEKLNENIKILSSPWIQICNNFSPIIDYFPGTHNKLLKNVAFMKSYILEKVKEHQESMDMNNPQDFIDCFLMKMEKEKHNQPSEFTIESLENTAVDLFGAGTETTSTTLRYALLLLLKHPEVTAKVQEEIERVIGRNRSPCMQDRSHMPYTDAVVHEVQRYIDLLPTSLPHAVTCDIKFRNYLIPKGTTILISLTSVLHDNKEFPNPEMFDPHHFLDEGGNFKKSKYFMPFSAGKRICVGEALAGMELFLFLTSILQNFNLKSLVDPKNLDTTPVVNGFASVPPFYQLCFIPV
Summary of the method: (§3)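 CYP inhibition was assessed as an effect on the metabolism of isoform-specific probe substrates for CYP3A4, 1A2, 2D6, 2C9 and 2C19.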

Cytochrome P450 1A2 = target: T1, Cytochrome P450 1A2 (Homo sapiens, UniProt P05177); assay: Inhibition of CYP1A2; format: ADME; summary of the method: as §3
T1 sequence (P05177 whole entry): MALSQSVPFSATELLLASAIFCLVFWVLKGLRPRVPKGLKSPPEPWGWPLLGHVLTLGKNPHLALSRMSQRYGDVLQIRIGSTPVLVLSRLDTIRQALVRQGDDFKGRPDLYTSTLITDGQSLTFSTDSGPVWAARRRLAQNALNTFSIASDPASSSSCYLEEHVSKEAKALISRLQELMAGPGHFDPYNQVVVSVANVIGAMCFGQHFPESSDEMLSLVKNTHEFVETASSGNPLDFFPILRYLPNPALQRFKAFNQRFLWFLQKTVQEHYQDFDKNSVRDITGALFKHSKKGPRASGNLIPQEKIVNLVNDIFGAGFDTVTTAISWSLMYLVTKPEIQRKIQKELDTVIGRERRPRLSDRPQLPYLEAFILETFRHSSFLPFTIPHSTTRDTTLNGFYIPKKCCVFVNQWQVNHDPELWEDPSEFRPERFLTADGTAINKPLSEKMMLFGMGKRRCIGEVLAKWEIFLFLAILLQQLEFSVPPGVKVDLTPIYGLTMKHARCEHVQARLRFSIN

Cytochrome P450 2C19 = Cytochrome P450 2C19 (Homo sapiens, UniProt P33261); assay: Inhibition of CYP2C19; format: ADME; summary of the method: as §3
Chain of Cytochrome P450 2C19 (P33261 whole entry): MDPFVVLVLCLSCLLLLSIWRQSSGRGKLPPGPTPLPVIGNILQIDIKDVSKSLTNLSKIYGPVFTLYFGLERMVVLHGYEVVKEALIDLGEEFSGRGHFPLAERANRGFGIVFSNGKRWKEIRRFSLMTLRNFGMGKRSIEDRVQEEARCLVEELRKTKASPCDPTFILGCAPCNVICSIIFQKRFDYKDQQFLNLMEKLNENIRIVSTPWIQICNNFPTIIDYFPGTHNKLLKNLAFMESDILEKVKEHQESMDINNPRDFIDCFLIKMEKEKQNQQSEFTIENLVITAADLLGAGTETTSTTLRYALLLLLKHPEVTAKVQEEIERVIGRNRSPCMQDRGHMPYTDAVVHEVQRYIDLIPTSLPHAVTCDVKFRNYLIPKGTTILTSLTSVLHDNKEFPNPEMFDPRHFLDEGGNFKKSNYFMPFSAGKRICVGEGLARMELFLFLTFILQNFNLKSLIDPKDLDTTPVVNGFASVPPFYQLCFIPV

[21] = Volume of distribution in rat at 5 mg/kg, iv; format: ADME, organism-based; design: dose 5 mg/kg, route intravenous; conditions: in vivo, read-out: Vss; summary of the method: as §2
[22] = Fraction unbound ligand in dog serum; format: ADME, cell-free, Canis lupus familiaris
Serum [23] = assay: Protein binding in rat serum; format: ADME, cell-free
Cytochrome P450 3A4 = Cytochrome P450 3A4 (Homo sapiens, UniProt P08684); assay: Inhibition of CYP3A4; format: ADME; summary of the method: as §3
Chain of Cytochrome P450 3A4 (P08684 whole entry): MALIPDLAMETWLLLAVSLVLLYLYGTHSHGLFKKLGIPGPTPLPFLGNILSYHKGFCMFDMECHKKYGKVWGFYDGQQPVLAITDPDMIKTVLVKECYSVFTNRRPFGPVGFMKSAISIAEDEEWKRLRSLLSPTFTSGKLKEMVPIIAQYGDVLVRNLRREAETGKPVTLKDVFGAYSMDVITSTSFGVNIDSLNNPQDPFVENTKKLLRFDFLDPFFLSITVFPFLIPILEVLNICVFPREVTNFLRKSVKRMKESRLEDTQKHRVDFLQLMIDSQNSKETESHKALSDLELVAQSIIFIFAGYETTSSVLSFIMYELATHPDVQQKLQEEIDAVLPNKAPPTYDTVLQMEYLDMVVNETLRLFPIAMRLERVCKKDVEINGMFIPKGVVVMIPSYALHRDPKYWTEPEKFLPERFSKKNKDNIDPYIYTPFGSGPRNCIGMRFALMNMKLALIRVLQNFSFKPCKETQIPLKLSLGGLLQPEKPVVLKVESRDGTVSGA

Cytochrome P450 2D6 = Cytochrome P450 2D6 (Homo sapiens, UniProt P10635); assay: Inhibition of CYP2D6; format: ADME; summary of the method: as §3
Chain of Cytochrome P450 2D6 (P10635 whole entry): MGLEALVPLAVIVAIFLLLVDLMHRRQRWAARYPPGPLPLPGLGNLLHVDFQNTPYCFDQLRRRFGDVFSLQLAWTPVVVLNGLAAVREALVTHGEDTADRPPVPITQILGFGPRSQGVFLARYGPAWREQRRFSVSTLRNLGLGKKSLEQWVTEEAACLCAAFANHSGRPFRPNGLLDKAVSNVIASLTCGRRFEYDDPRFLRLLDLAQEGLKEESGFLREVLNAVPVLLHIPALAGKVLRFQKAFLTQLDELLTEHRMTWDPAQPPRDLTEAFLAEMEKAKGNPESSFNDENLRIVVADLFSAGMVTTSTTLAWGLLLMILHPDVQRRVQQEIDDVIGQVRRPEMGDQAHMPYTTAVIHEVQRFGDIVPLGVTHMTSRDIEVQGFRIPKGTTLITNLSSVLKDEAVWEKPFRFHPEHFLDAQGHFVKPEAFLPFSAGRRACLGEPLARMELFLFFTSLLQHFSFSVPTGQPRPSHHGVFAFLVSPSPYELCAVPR

SMILES: O=C(N[C@H]1N=C(c2ccccc2)c2ccccc2NC1=O)c1cc(Cl)ccc1N1CCS(=O)(=O)CC1
- TD50 [1]: >50 µM
- IC50 [1]: 2.2 µM

SMILES: O=C(N[C@H]1N=C(c2ccccc2)c2ccccc2NC1=O)C1CCCCC1
- TD50 [1]: >50 µM
- IC50 [1]: 3.3 µM

SMILES: O=C(NC1N=C(c2ccccc2)c2ccccc2NC1=O)C1CCCCC1 (stereo not given)
- TD50 [1]: >50 µM
- IC50 [1]: 12.6 µM

SMILES: COc1cc([N+](=O)[O-])ccc1C(=O)N[C@@H]1N=C(c2ccccc2)c2ccccc2NC1=O
- TD50 [1]: >50 µM
- IC50 [1]: 21.2 µM

SMILES: O=C(Nc1ccccc1F)N[C@H]1N=C(c2ccccc2)c2ccccc2N(CC(=O)N2CCOCC2)C1=O
- TD50 [1]: >50 µM
- IC50 [1]: > 50 µM

SMILES: O=C(N[C@H]1N=C(c2ccccc2)c2ccccc2NC1=O)c1cc(F)ccc1N1CCS(=O)(=O)CC1
- TD50 [1]: >50 µM
- IC50 [1]: 0.7 µM

SMILES: O=C(Nc1ccccc1F)N[C@H]1N=C(c2ccccc2)c2ccccc2NC1=O [RSV-604]
- AUC(0-inf) (in vivo [2]): 10.9 µg·h/mL
- Activity [3]: Non-toxic
- bioavailability [4]: > 90%
- half-life [5]: 3.8 h
- Cmax [6]: 0.91 µg/mL
- TD50 [7]: >50 µM
- IC50 [7]: 1.4 µM
- Activity (Serum [8]): 95%
- Papp [9]: 130 nm/s
- solubility [10]: 4.1 µg/mL (≈ 10.6 µM)
- AUC(0-inf) (in vivo [11]): 11.7 µg·h/mL
- Activity (Serum [12]): 95%
- TD50 [13]: >50 µM
- IC50 [13]: 0.7 µM
- TD50 [1]: >50 µM
- IC50 [1]: 0.9 µM
- half-life [14]: 2.6 h
- Activity [15]: Non-toxic
- fraction unbound [16]: 0.05
- Cmax [17]: 3.3 µg/mL
- Activity [18]: Non-toxic
- fraction unbound [19]: 0.05
- bioavailability [20]: < 40%
- Activity (Cytochrome P450 2C9): Not Active
- Activity (Cytochrome P450 1A2): Not Active
- Activity (Cytochrome P450 2C19): Not Active
- Vd [21]: 2.2 L/kg
- fraction unbound [22]: 0.05
- Activity (Serum [23]): 95%
- Activity (Cytochrome P450 3A4): Not Active
- Activity (Cytochrome P450 2D6): Not Active

SMILES: O=C(CN1C(=O)[C@@H](NC(=O)Nc2ccccc2F)N=C(c2ccccc2)c2ccccc21)Nc1ccncc1
- TD50 [1]: >50 µM
- IC50 [1]: 14.2 µM

SMILES: O=C(Nc1ccccc1F)NC1N=C(c2ccccc2)c2ccccc2NC1=O (stereo not given)
- Activity [3]: Non-toxic
- TD50 [1]: >50 µM
- IC50 [1]: 27.8 µM
- Activity [15]: Non-toxic
- Activity [18]: Non-toxic

SMILES: O=C(Nc1ccccc1F)N[C@@H]1N=C(c2ccccc2)c2ccccc2NC1=O
- Activity [3]: Non-toxic
- TD50 [1]: >50 µM
- IC50 [1]: 27.8 µM
- Activity [15]: Non-toxic
- Activity [18]: Non-toxic

SMILES: CCNC(=O)CN1C(=O)[C@@H](NC(=O)Nc2ccccc2F)N=C(c2ccccc2)c2ccccc21
- TD50 [1]: >50 µM
- IC50 [1]: > 50 µM

SMILES: COc1cc([N+](=O)[O-])ccc1C(=O)N[C@H]1N=C(c2ccccc2)c2ccccc2NC1=O
- TD50 [7]: >50 µM
- IC50 [7]: 1 µM
- TD50 [13]: >50 µM
- IC50 [13]: 0.5 µM
- TD50 [1]: >50 µM
- IC50 [1]: 0.9 µM

SMILES: O=C(N[C@H]1N=C(c2ccccc2)c2ccccc2NC1=O)c1ccc(F)cc1N1CCCCC1
- TD50 [1]: >50 µM
- IC50 [1]: 7.5 µM

SMILES: COc1cc(S(C)(=O)=O)ccc1C(=O)N[C@H]1N=C(c2ccccc2)c2ccccc2NC1=O
- TD50 [7]: >50 µM
- IC50 [7]: 0.6 µM
- solubility [10]: 22 µg/mL (≈ 47.5 µM)
- TD50 [13]: >50 µM
- IC50 [13]: 0.5 µM
- TD50 [1]: >50 µM
- IC50 [1]: 0.5 µM

SMILES: O=C(N[C@H]1N=C(c2ccccc2)c2ccccc2NC1=O)c1ccc(N2CCOCC2)cc1Cl
- TD50 [7]: >50 µM
- IC50 [7]: 1.5 µM
- solubility [10]: 0.9 µg/mL (≈ 1.89 µM)
- TD50 [13]: >50 µM
- IC50 [13]: 0.8 µM
- TD50 [1]: >50 µM
- IC50 [1]: 1.4 µM

SMILES: O=C(N[C@H]1N=C(c2ccccc2)c2ccccc2NC1=O)c1cccnc1N1CCOCC1
- TD50 [1]: >50 µM
- IC50 [1]: 2.9 µM

SMILES: O=C(N[C@@H]1N=C(c2ccccc2)c2ccccc2NC1=O)C1CCCCC1
- TD50 [1]: >50 µM
- IC50 [1]: > 50 µM

SMILES: COc1cc([N+](=O)[O-])ccc1C(=O)NC1N=C(c2ccccc2)c2ccccc2NC1=O (stereo not given)
- TD50 [1]: >50 µM
- IC50 [1]: 2 µM
